Test results as given in ChEMBL document CHEMBL1143869, “Amide bond direction modulates G-quadruplex recognition and telomerase inhibition by 2,6 and 2,7 bis-substituted anthracenedione derivatives” (Bioorg Med Chem, 2008).

Assays:
Homo sapiens [1] = species: Homo sapiens; assay: Binding affinity to human telomeric G-quadraflex assessed as thermal stability at 10 uM by FRET assay
How it was run: (§1)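 Human telomeric (GGGTTA)4 oligonucleotide labelled with fluorescein at the 5'-end and MethylRed quencher at the 3'-end, folded into an intramolecular G-quadruplex in 50 mM potassium phosphate buffer, pH 7.4. Fluorescence melting was run on a Roche Light Cycler (excitation 488 nm, emission 520 nm) without and with ligand. Stabilisation was taken as the increase in melting temperature.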

Homo sapiens [2] = species: Homo sapiens; assay: Binding affinity to human telomeric G-quadraflex assessed as thermal stability at 1 uM by FRET assay; how it was run: as §1
[3] = Inhibition of human telomerase in JR8 cells by TRAP assay; type: cell-based
How it was run: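 Modified TRAP assay. Telomerase source was supernatant of JR8 cell lysate (13000 rpm, 30 min, 4 °C). The 50 µl reaction held 50 µM dNTPs, 0.2 µg labelled TS, 0.1 µg ACX return primer, 500 ng protein extract, 2 U Taq and a TSNT internal control with NT primer, with or without drug at increasing concentrations. Telomerase was inactivated at 85 °C for 5 min. PCR ran 25 cycles (94/65/72 °C, 30 s each). Products were resolved on a 2% agarose gel and stained with ethidium bromide.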

Structure (SMILES) | ΔTm (Homo sapiens [1]) [°C] | ΔTm (Homo sapiens [2]) [°C] | EC50 [3] [µM]
NCCC(=O)Nc1ccc2c(c1)C(=O)c1cc(NC(=O)CCN)ccc1C2=O | 27.3 | 11.3 | 1.2
NCCC(=O)Nc1ccc2c(c1)C(=O)c1ccc(NC(=O)CCN)cc1C2=O | 18.1 | 9.1 | 1.2
NCCNC(=O)c1ccc2c(c1)C(=O)c1cc(C(=O)NCCN)ccc1C2=O | 12.9 | 3.3 | 14.5
O=C(CCN1CCCC1)Nc1ccc2c(c1)C(=O)c1ccc(NC(=O)CCN3CCCC3)cc1C2=O | 19.2 | 5.9 | 2.5

Second part, the molecule after the results:

ΔTm (Homo sapiens [1]) [°C] | ΔTm (Homo sapiens [2]) [°C] | EC50 [3] [µM] | Structure (SMILES)
10 | 2 | 5.2 | NCCNC(=O)c1ccc2c(c1)C(=O)c1ccc(C(=O)NCCN)cc1C2=O
10.8 | 1.8 | 10.4 | O=C(NCCN1CCCC1)c1ccc2c(c1)C(=O)c1ccc(C(=O)NCCN3CCCC3)cc1C2=O
